ChEMBL document CHEMBL1130100, “Stabilized analogs of thymopentin. 3. Evaluation of ketomethylene pseudopeptides for antiarthritic properties” (1997)
Several values for one entry are separate records, joined by “and”; a condition that tells them apart may be missing. Identical values can stand only once.

What was measured:
Type in all cases: functional
Mus musculus [1] = experiment: On set and incidence of arthritis in the Mouse Type II collagen model following 0.5 mg/kg on day 30.
Procedure, shortened: (§1)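 DBA/1 Lac mice sensitized with bovine type II collagen (100 μg) in Freund's complete adjuvant, ip boost (100 μg) on day 21. Freshly dissolved compound in sterile saline was given iv every second day, day 19 through day 40, groups of 12. A mouse was scored arthritic if erythema or edema was present on any digit, paw or appendage. Incidence reported as number positive of 12.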

Mus musculus [2] = experiment: On set and incidence of arthritis in the Mouse Type II collagen model at 0.5 dose mg/kg on day 37, expressed as number of mice treated out of 12 tested; procedure, shortened: as §1
Mus musculus [3] = experiment: On set and incidence of arthritis in the Mouse Type II collagen model at 0.5 dose mg/kg on day 40,expressed as number of mice treated out of 12 tested; procedure, shortened: as §1
Mus musculus [4] = experiment: On set and incidence of arthritis in the Mouse Type II collagen model at 0.5 dose mg/kg on day 44, expressed as number of mice treated out of 12 tested; procedure, shortened: as §1
Mus musculus [5] = experiment: 68 Extent of paw swelling after treatment with thymopentin-5 (TP-5) compound in the Mouse Type II collagen arthritis at a dosage of 0.001 mg/kg on day 30
Procedure, shortened: (§2)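 DBA/1 Lac mice immunized with bovine type II collagen (100 μg) in Freund's complete adjuvant at four to six back sites, then boosted ip (100 μg) on day 21. Dosing was iv in sterile saline every second day from day 19 through day 40, 12 mice per dose. Each hind paw was measured by caliper. Result given as % of untreated swelling after subtracting age-matched normal paw.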

Mus musculus [6] = experiment: Extent of paw swelling after treatment with thymopentin-5 (TP-5) compound in the Mouse Type II collagen arthritis at a dosage of 0.001 mg/kg on day 30; procedure, shortened: as §2
Mus musculus [7] = experiment: On set and incidence of arthritis in the Mouse Type II collagen model at 0.5 dose mg/kg on day 37, expressed as ratio of number treated to that of control; procedure, shortened: as §1
Mus musculus [8] = experiment: On set and incidence of arthritis in the Mouse Type II collagen model at 0.5 dose mg/kg on day 40, expressed as ratio of number treated to that of control; procedure, shortened: as §1
Mus musculus [9] = experiment: On set and incidence of arthritis in the Mouse Type II collagen model at 0.5 dose mg/kg on day 44, expressed as ratio of number treated to that of control; procedure, shortened: as §1
Mus musculus [10] = experiment: Extent of paw swelling after treatment with thymopentin-5 (TP-5) compound in the Mouse Type II collagen arthritis at a dosage of 1.0 mg/kg on day 44; procedure, shortened: as §2
Mus musculus [11] = experiment: Extent of paw swelling after treatment with thymopentin-5 (TP-5) compound in mouse type II collagen arthritis at a dosage of 1.0 mg/kg on day 30; procedure, shortened: as §2
Mus musculus [12] = experiment: On set and incidence of arthritis in the Mouse Type II collagen model at 0.5 dose mg/kg on day 40, expressed as number of mice treated out of 12 tested; procedure, shortened: as §1
Rattus norvegicus [13] = experiment: extent of paw swelling following treatment with the compound in the rat adjuvant arthritis model observed on day 12 at 0.50 mg/kg dose; settings: dose 0.5 mg/kg
Procedure, shortened: (§3)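 Rat adjuvant arthritis with iv dosing every second day, starting 2 days before the adjuvant/antigen challenge. Initial doses ranged 0.05 to 0.50 mg/kg, eight rats per dose. Each hind paw was measured by caliper. Swelling minus age-matched normal paw, expressed as % of untreated animals.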

Rattus norvegicus [14] = experiment: extent of paw swelling following treatment with the compound in the rat adjuvant arthritis model observed on day 19 at 0.50 mg/kg dose; settings: dose 0.5 mg/kg; procedure, shortened: as §3
Rattus norvegicus [15] = experiment: extent of paw swelling following treatment with the compound in the rat adjuvant arthritis model observed on day 16 at 0.50 mg/kg dose; settings: dose 0.5 mg/kg; procedure, shortened: as §3
Mus musculus [16] = experiment: On set and incidence of arthritis in the Mouse Type II collagen model at 0.5 dose mg/kg on day 40, expressed as ratio of number treated to that of control:12 animals tested; procedure, shortened: as §1
Mus musculus [17] = experiment: Extent of paw swelling after treatment with thymopentin-5 (TP-5) compound in the Mouse Type II collagen arthritis at a dosage of 0.5 mg/kg on day 30; procedure, shortened: as §2
Mus musculus [18] = experiment: Extent of paw swelling after treatment with thymopentin-5 (TP-5) compound in the Mouse Type II collagen arthritis at a dosage of 0.5 mg/kg on day 37; procedure, shortened: as §2
Mus musculus [19] = experiment: Extent of paw swelling after treatment with thymopentin-5 (TP-5) compound in the Mouse Type II collagen arthritis at a dosage of 0.5 mg/kg on day 40; procedure, shortened: as §2
Mus musculus [20] = experiment: Extent of paw swelling after treatment with thymopentin-5 (TP-5) compound in the Mouse Type II collagen arthritis at a dosage of 0.5 mg/kg on day 44; procedure, shortened: as §2
Mus musculus [21] = experiment: Extent of paw swelling after treatment with thymopentin-5 (TP-5) compound in the Mouse Type II collagen arthritis at 1 mg/kg on day 30.; procedure, shortened: as §2
Mus musculus [22] = experiment: On set and incidence of arthritis in the Mouse Type II collagen model at 0.5 dose mg/kg on day 37,expressed as number of mice treated out of 12 tested; procedure, shortened: as §1
Rattus norvegicus [23] = experiment: extent of paw swelling following treatment with the compound in the rat adjuvant arthritis model observed on day 12 at 0.050 mg/kg dose; settings: dose 0.05 mg/kg; procedure, shortened: as §3
Rattus norvegicus [24] = experiment: extent of paw swelling following treatment with the compound in the rat adjuvant arthritis model observed on day 16 at 0.050 mg/kg dose; settings: dose 0.05 mg/kg; procedure, shortened: as §3
Rattus norvegicus [25] = experiment: extent of paw swelling following treatment with the compound in the rat adjuvant arthritis model observed on day 19 at 0.050 mg/kg dose; settings: dose 0.05 mg/kg; procedure, shortened: as §3
Mus musculus [26] = experiment: Extent of paw swelling after treatment with thymopentin-5 (TP-5) compound in the Mouse Type II collagen arthritis at a dosage of 0.01 mg/kg on day 30; procedure, shortened: as §2
Mus musculus [27] = experiment: Extent of paw swelling after treatment with thymopentin-5 (TP-5) compound in the Mouse Type II collagen arthritis at a dosage of 0.01 mg/kg on day 37; procedure, shortened: as §2
Mus musculus [28] = experiment: Extent of paw swelling after treatment with thymopentin-5 (TP-5) compound in the Mouse Type II collagen arthritis at a dosage of 0.01 mg/kg on day 44; procedure, shortened: as §2
Mus musculus [29] = experiment: Extent of paw swelling after treatment with thymopentin-5 (TP-5) compound in the Mouse Type II collagen arthritis at a dosage of 0.501 mg/kg on day 40; settings: dose 0.01 mg/kg; in the assay text read “0.01 mg/kg” for “0.501 mg/kg”; procedure, shortened: as §2

Structure (SMILES) | No. of mice (Mus musculus [1]) | No. of mice (Mus musculus [2]) | No. of mice (Mus musculus [4]) | No. of mice (Mus musculus [7]) | No. of mice (Mus musculus [8]) | No. of mice (Mus musculus [9]) | No. of mice (Mus musculus [12]) | other results
CCCC[C@@H](C(=O)N[C@@H](CC(=O)O)C(=O)N[C@H](C(=O)C[C@H](Cc1ccccc1)C(=O)O)C(C)C)N(C)C(=O)[C@@H](N)CCCN=C(N)N | 7 | 7 | 8 |  |  |  |  | No. of mice (Mus musculus [3]): 7; Paw swelling (Mus musculus [5]): 90%; Paw swelling (Mus musculus [6]): 90% and 43%
CCCC[C@H](NC(=O)[C@@H](N)CCCN=C(N)N)C(=O)N[C@@H](CC(=O)O)C(=O)C[C@H](C)C(=O)O | 8 |  |  | 11 | 11 | 12 |  | Paw swelling (Mus musculus [10]): 100%
CC(C)C(CC(=O)[C@H](CC(=O)O)NC(=O)C(CCCCN)NC(=O)[C@@H](N)CCCN=C(N)N)C(=O)NC(Cc1ccc(O)cc1)C(=O)O (some centres not stated) | 8 |  |  | 11 | 12 | 12 |  | Paw swelling (Mus musculus [11]): 100%
CC(C)C(CC(=O)[C@H](CC(=O)O)NC(=O)C(CCCCN)N(C)C(=O)[C@@H](N)CCCN=C(N)N)C(=O)N[C@@H](Cc1ccccc1)C(=O)O (some centres not stated) | 6 | 4 | 8 |  |  |  | 8 | Paw swelling (Mus musculus [11]; 1 mg/kg): 100% and 46% and 53%; Paw swelling (Rattus norvegicus [13]): 0%; Paw swelling (Rattus norvegicus [14]): 52%; Paw swelling (Rattus norvegicus [15]): 80%
CC(C)[C@H](NC(=O)[C@H](CC(=O)O)NC(=O)[C@H](CCCCN)NC(=O)[C@@H](N)CCCN=C(N)N)C(=O)C[C@@H](Cc1ccccc1)C(=O)O | 5 | 7 | 7 |  |  |  |  | No. of mice (Mus musculus [16]): 8; Paw swelling (Mus musculus [17]): 100%; Paw swelling (Mus musculus [18]): 100%; Paw swelling (Mus musculus [19]): 93%; Paw swelling (Mus musculus [20]): 53%
CCCCC(CC(=O)[C@@H](N)CCCN=C(N)N)C(=O)N[C@@H](CC(=O)O)C(=O)NC(C(=O)N[C@@H](Cc1ccccc1)C(=O)O)C(C)C (some centres not stated) | 3 |  |  | 7 | 7 | 8 |  | Paw swelling (Mus musculus [21]): 100%
CCCCC(NC(=O)[C@H](CCCN=C(N)N)NC(C)=O)C(=O)N[C@@H](CC(=O)O)C(=O)NC(C(=O)C[C@@H](Cc1ccccc1)C(=O)O)C(C)C (some centres not stated) | 8 |  | 12 |  |  |  | 11 | No. of mice (Mus musculus [22]): 11; Paw swelling (Mus musculus [21]): 100%; Paw swelling (Rattus norvegicus [23]): 0%; Paw swelling (Rattus norvegicus [24]): 100%; Paw swelling (Rattus norvegicus [25]): 100%
CC(C)[C@H](NC(=O)[C@H](CC(=O)O)NC(=O)[C@@H]1CCCN1C(=O)[C@@H](N)CCCN=C(N)N)C(=O)C[C@@H](Cc1ccccc1)C(=O)O (stereo in doubt; 1b-A) |  |  | 9 |  |  |  | 9 | No. of mice (Mus musculus [1]; 0.5 mg/kg): 8; Paw swelling (Mus musculus [26]): 62%; Paw swelling (Mus musculus [27]): 72%; Paw swelling (Mus musculus [28]): 47%; Paw swelling (Mus musculus [29]): 60%
